Experiment [1] has as its target T1, Retinoic acid receptor RXR-alpha (Homo sapiens, UniProt P19793).
T1 sequence (P19793 whole entry): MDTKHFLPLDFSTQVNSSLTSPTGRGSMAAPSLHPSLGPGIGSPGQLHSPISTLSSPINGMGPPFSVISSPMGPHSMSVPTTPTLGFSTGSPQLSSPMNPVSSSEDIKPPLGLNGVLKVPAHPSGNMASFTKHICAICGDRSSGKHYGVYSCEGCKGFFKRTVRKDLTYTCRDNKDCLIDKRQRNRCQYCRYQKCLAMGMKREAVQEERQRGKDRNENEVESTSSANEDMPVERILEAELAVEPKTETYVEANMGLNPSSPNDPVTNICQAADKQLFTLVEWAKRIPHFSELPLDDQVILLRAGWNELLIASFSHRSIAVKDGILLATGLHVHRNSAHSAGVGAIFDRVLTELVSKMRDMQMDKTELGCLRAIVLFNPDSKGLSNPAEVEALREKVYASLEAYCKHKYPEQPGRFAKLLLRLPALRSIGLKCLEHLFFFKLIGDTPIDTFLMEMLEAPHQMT
In words: Inhibition of 9-cis-retinoic acid competition binding to RXRalpha LBD (unknown origin) by fluorescence quenching method.

Experiment [2] has as its target T2, Retinoic acid receptor RXR-alpha (Homo sapiens) (UniProt P19793).
T2 sequence (whole entry): T1 sequence (P19793 whole entry)
In words: Antagonist activity at Gal4-fused human RXRalpha LBD (unknown origin) assessed as inhibition of 9-cis-retinoic acid-induced transactivation at 1 to 50 uM after 18 hrs by cell-based dual luciferase reporter gene assay. The procedure, abridged: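 Cells transfected with Gal4 reporter plus Gal4-RXRα/LBD plasmids for 24 h, then treated with compounds at 1, 10 and 50 µM in the presence of 9-cis-RA for 18 h. Firefly luciferase read from lysates, normalized to Renilla. A compound counted as antagonist when inhibition was dose-dependent.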
(Reporter assays use an easily measured gene product as a stand-in for the process of interest.)

For another experiment, the system named is MDA-MB-231. In words: Growth inhibition of human MDA-MB-231 cells after 48 hrs by MTT assay. The note with it: MDA-MB-231, 48 h. It is filed as functional, cell-based. Summed up:
(§1)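 MDA-MB-231 grown in DMEM, MCF-7 in MEM, each with 10% FBS, 37 °C, 5% CO2. Confluent cells exposed to compound, 0.195–100 μM, for 48 h. Then 2 mg/mL MTT for 4 h at 37 °C, formazan dissolved in DMSO, absorbance read at 490 nm. IC50 values are the mean of three independent experiments.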

Experiment [3] relates to MCF7. Description: Growth inhibition of human MCF7 cells after 48 hrs by MTT assay. Format: functional, cell-based. The note with it: MCF7, 48 h. The procedure, abridged:
as §1
On the technique in general: Tetrazolium assays rely on reduction of a dye to a coloured formazan, in cell work by metabolically active cells.

Experiment [4] concerns the target T2, Retinoic acid receptor RXR-alpha (Homo sapiens). In words: Inhibition of RXRalpha in human HeLa cells assessed as increase in PARP cleavage at 15 uM after 8 hrs in presence of TNFalpha by Immunoblotting analysis. It is filed as cell-based. The procedure, abridged: (§2)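 Cells kept in medium with 0% FBS and treated with compound together with TNF-α (20 ng/mL). Exposure was 8 h for HeLa and 12 h for MCF-7. PARP cleavage read by immunoblot: 10% SDS-PAGE, nitrocellulose, blocking in 5% milk/TBST, HRP secondary antibody, ECL.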
In general terms: Immunoblotting shows a protein as a band on a membrane.

A further experiment relates to HeLa. Description: Induction of apoptosis in human HeLa cells assessed as increase in PARP cleavage at 20 uM after 8 hrs in presence of RXRalpha siRNA by Immunoblotting analysis. It is filed as functional, cell-based. Summed up: (§3)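 Cells transfected (Lipofectamine 2000) with control or RXRα siRNA for 48 h. HeLa (MEM, 10% FBS) then given compound at 20 μM for 8 h; MCF-7 (MEM, 10% FBS) given 30 μM for 12 h. Lysates run on 10% SDS-PAGE, transferred to nitrocellulose, probed for PARP cleavage and detected by ECL.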

Experiment [5] deals with T2, Retinoic acid receptor RXR-alpha (Homo sapiens). Description: Inhibition of RXRalpha in human HeLa cells assessed as increase in PARP cleavage after 8 hrs by Immunoblotting analysis. It is filed as cell-based. Summed up: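 HeLa cells in medium with 0% FBS treated with compounds, with or without TNF-α (20 ng/mL), for 8 h. PARP cleavage detected by immunoblot: 10% SDS-PAGE, nitrocellulose, 5% milk/TBST block, ECL detection. For the RXRα-dependence check, cells first got control or RXRα siRNA for 48 h, then compounds at 20 µM for 8 h.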

For experiment [6] the target is unchanged. In words: Inhibition of RXRalpha in human MCF7 cells assessed as increase in PARP cleavage at 30 uM after 12 hrs in presence of TNFalpha by Immunoblotting analysis. Format: cell-based. Summed up: as §2
For experiment [7], the system named is MCF7. Description: Induction of apoptosis in human MCF7 cells assessed as increase in PARP cleavage at 30 uM after 12 hrs in presence of siRNA by Immunoblotting analysis. It is filed as functional, cell-based. Summed up:
as §3

Experiment [8] deals with T2, Retinoic acid receptor RXR-alpha (Homo sapiens). Description: Inhibition of RXRalpha in human MCF7 cells assessed as increase in PARP cleavage after 12 hrs by Immunoblotting analysis. Format: cell-based. Summed up:
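MCF-7 cells in medium with 0% FBS treated with compounds, with or without TNF-α (20 ng/mL), for 12 h. PARP cleavage read by immunoblot (10% SDS-PAGE, ECL). For the RXRα-dependence check, cells got control or RXRα siRNA for 48 h, then compounds at 30 µM for 12 h.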

27 compounds from ChEMBL document CHEMBL4422640, “Design, synthesis and biological evaluation of tetrazole-containing RXRα ligands as anticancer agents” (Eur J Med Chem, 2019) can be followed below.

Structures are written as SMILES. Activity calls are given as the source filed them. The calls are words filed in the database; no cut-off is given here.

What is called Kd is the constant that tells how readily two partners part at equilibrium. Higher therefore signals weaker binding. In turn, `CC1=C(CC(=O)O)c2cc(F)ccc2/C1=C\c1ccc(C(C)C)cc1` yielded a dissociation constant Kd in experiment [1] of 2.38 µM.
Consider `COc1ccc(/C=C2\C=C(Cc3nnn[nH]3)c3ccccc32)cc1`, for which, in experiment [2], the outcome was Active.
The same measure, in the same setting: the result for `COc1ccc(/C=C2/C(C)=C(CCc3nnn[nH]3)c3ccccc32)cc1` reads “Active”.
On to `CC(C)c1ccc(/C=C2\C=C(Cc3nnn[nH]3)c3ccccc32)cc1`, for which the result in experiment [2] was Active.
By IC50 is commonly meant the point on the concentration scale where inhibition reaches its midpoint. Regarding `CC1=C(CCc2nnn[nH]2)c2ccccc2/C1=C\c1cccc(Cl)c1`, the IC50 in the experiment with MDA-MB-231 was determined as 24.7 µM; in the experiment with MCF7 [3] it was 45.6 µM.
For the compound `CC1=C(CCc2nnn[nH]2)c2ccccc2/C1=C\c1ccc(OC(F)(F)F)cc1`, the inhibition entry in experiment [4] and in experiment [6] was “Active” in each case. Further, the IC50 in the experiment with MDA-MB-231 worked out at 8.9 µM; in the experiment with MCF7 [3], 17.3 µM. Further, the result with HeLa and in the experiment with MCF7 [7] was inactive. Besides, the inhibition result in experiment [5] and in experiment [8] was “Dose-dependent effect” throughout. In addition, the Kd in experiment [1] came to 1.59 µM.
Take `CC1=C(Cc2nnn[nH]2)c2ccccc2/C1=C\c1cccs1`: the IC50 in the experiment on MDA-MB-231 worked out at 53.3 µM; with MCF7 [3], 124 µM.
As for `CC1=C(CCc2nnn[nH]2)c2ccccc2/C1=C\c1cccc2ccccc12`, the inhibition entry in experiment [5] and in experiment [8] was “Dose-dependent effect” in each case. For the same compound, the result in [2] was Active.
`CC1=C(CCc2nnn[nH]2)c2ccccc2/C1=C\c1ccc(C(C)C)cc1`: the results for the IC50 with MDA-MB-231 and with MCF7 [3] were 12.3 µM and 27 µM, respectively.
The like results for `CC(C)c1ccc(/C=C2\C=C(CCc3nnn[nH]3)c3ccccc32)cc1` were, in that order, 15.6 µM and 41.8 µM.
In the same order, the values of `COc1ccc(/C=C2/C(C)=C(Cc3nnn[nH]3)c3ccccc32)cc1` are 25.7 µM and 104 µM.
In the case of `CC1=C(Cc2nnn[nH]2)c2ccccc2/C1=C\c1ccc(C(C)(C)C)cc1`, the IC50 in the experiment on MDA-MB-231 was found to be 14.3 µM; in the experiment on MCF7 [3] it was 38.4 µM.
In the same order, the values of `CC1=C(Cc2nnn[nH]2)c2ccccc2/C1=C\c1ccccc1C(F)(F)F` are 40.8 µM and 62.3 µM.
The like results for `CC1=C(Cc2nnn[nH]2)c2ccccc2/C1=C\c1ccc(C(C)C)cc1` were, in that order, 8.48 µM and 27.6 µM.
In the same order, the values of `CC1=C(CCc2nnn[nH]2)c2ccccc2/C1=C\c1cccc(C(F)(F)F)c1` are 15.6 µM and 28.8 µM.
Turning to `CC1=C(Cc2noc(=O)[nH]2)c2ccccc2/C1=C\c1ccc(C(C)C)cc1`, the IC50 in the experiment on MDA-MB-231 was determined as 9.04 µM; in the experiment on MCF7 [3] it was 23.8 µM.
As to `CC1=C(CCc2nnn[nH]2)c2ccccc2/C1=C\c1ccccc1C(F)(F)F`, in [2], the outcome was Active.
The same measure, in the same setting: the result for `CC1=C(CCc2nnn[nH]2)c2ccccc2/C1=C\c1ccccc1Cl` reads “Active”.
With `CC1=C(CCc2nnn[nH]2)c2ccccc2/C1=C\c1ccc(Cl)cc1`, the IC50 in the experiment on MDA-MB-231 stood at 15.2 µM; with MCF7 [3], 56.3 µM.
As for `CC1=C(Cc2nnn[nH]2)c2ccccc2/C1=C\c1ccc(OC(F)(F)F)cc1`, the outcome in experiment [2] was Active.
On to `CC(C)c1ccc(/C=C2/C=C(CC(=O)NO)c3cc(F)ccc32)cc1`, for which the inhibition result in experiment [4] and in experiment [6] was “Active” throughout. The IC50 in the experiment with MDA-MB-231 is 5 µM; in the experiment with MCF7 [3] it was 20.8 µM. Besides, the outcome in the experiment with HeLa and in the experiment on MCF7 [7] was inactive. The compound also showed a Kd in experiment [1] of 1.13 µM.
On to `CSc1ccc(/C=C2/C(C)=C(CCc3nnn[nH]3)c3ccccc32)cc1`, for which the outcome in experiment [2] was Active.
On the same count and under the same terms, the result for `CC1=C(Cc2nnn[nH]2)c2ccccc2/C1=C\c1cccc(C(F)(F)F)c1` reads “Active”.
For `CC1=C(CCc2nnn[nH]2)c2ccccc2/C1=C\c1ccc(C(C)(C)C)cc1`, the IC50 turned out to be 12.5 µM in the experiment on MDA-MB-231 and 31.1 µM in the experiment with MCF7 [3].
`CSc1ccc(/C=C2/C(C)=C(Cc3nnn[nH]3)c3ccccc32)cc1`: the outcome in experiment [2] was Active.
Same read-out and setting: the result for `CC1=C(Cc2nnn[nH]2)c2ccccc2/C1=C\c1ccc(C(F)(F)F)cc1` reads “Active”.
As to `CC1=C(CCc2nnn[nH]2)c2ccccc2/C1=C\c1ccc(C(F)(F)F)cc1`, the results for the IC50 in the experiment with MDA-MB-231 and in the experiment with MCF7 [3] were 22.1 µM and 39.4 µM, respectively.
